Data on 18 molecules can be found in ChEMBL document CHEMBL4819036, “Hepatoprotective Glucosyloxybenzyl 2-Hydroxy-2-isobutylsuccinates from Pleione yunnanensis” (2021).

The structures appear in SMILES notation.

In assay [1] the test system is HepG2. Briefly: Hepatoprotective activity against APAP-induced toxicity in human HepG2 cells assessed as cell survival rate at 10 uM after 48 hrs by MTT assay (reference value: 23 %). It counts as functional. On the technique in general: Tetrazolium assays rely on reduction of a dye to a coloured formazan, in cell work by metabolically active cells.
For assay [2], the system named is L02. Briefly: Hepatoprotective activity against D-GalN-induced toxicity in human HL-7702 cells assessed as cell survival rate at 10 uM preincubated for 48 hrs followed by D-GalN stimulation for 8 hrs by MTT assay (reference value: 33 %). It counts as functional. The following applies: time 56 hrs. A digest of the protocol: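 Normal human HL-7702 hepatocytes were injured with D-galactosamine at 60 mM, with test compounds at 10 μM. Viability was measured by the MTT method as OD, and survival rate was expressed as a percentage of untreated control cells. Bicyclol at 10 μM served as the positive control. Statistics compared treated cells with the D-GalN model group.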

`CC(C)C[C@@](O)(CC(=O)OCc1ccc(O[C@@H]2O[C@H](CO)[C@@H](O)[C@H](O)[C@H]2O)cc1)C(=O)OCc1ccc(O[C@@H]2O[C@H](CO)[C@@H](O)[C@H](O)[C@H]2O)cc1`: the Activity in assay [1] was found to be 23%.
For the molecule `CC(C)C[C@](CC(=O)OCc1ccc(O[C@@H]2O[C@H](COCc3ccc(O)cc3)[C@@H](O)[C@H](O)[C@H]2O)cc1)(O[C@@H]1O[C@H](CO)[C@@H](O)[C@H](O)[C@H]1O)C(=O)OCc1ccc(O[C@@H]2O[C@H](CO)[C@@H](O)[C@H](O)[C@H]2O)cc1`, the results for the Activity in assay [2] and in assay [1] were 39% and 32%, respectively.
Take `CC(=O)OC[C@H]1O[C@@H](O[C@@](CC(=O)OCc2ccc(O[C@@H]3O[C@H](CO)[C@@H](O)[C@H](O)[C@H]3O)cc2)(CC(C)C)C(=O)OCc2ccc(O[C@@H]3O[C@H](CO)[C@@H](O)[C@H](O)[C@H]3O)cc2)[C@H](O)[C@@H](O)[C@@H]1O`: the Activity in assay [2] is 39%; in assay [1], 14%.
The corresponding values for `CC(C)C[C@@](O)(CC(=O)OCc1ccc(O[C@@H]2O[C@H](CO)[C@@H](O)[C@H](O)[C@H]2O)cc1)C(=O)OCc1ccc(O[C@@H]2O[C@H](CO)[C@@H](O)[C@H](O)[C@H]2OCc2ccc(O)cc2)cc1` are 49% and 19%.
The corresponding values for `CC(C)C[C@](CC(=O)OCc1ccc(O[C@@H]2O[C@H](CO)[C@@H](O)[C@H](O)[C@H]2O)cc1)(O[C@@H]1O[C@H](CO)[C@@H](O)[C@H](O)[C@H]1OC(=O)/C=C/c1ccc(O[C@@H]2O[C@H](CO)[C@@H](O)[C@H](O)[C@H]2O)cc1)C(=O)OCc1ccc(O[C@@H]2O[C@H](CO)[C@@H](O)[C@H](O)[C@H]2O)cc1` are 43% and 25%.
The like results for `COC(=O)C[C@](O)(CC(C)C)C(=O)OCc1ccc(O[C@@H]2O[C@H](CO)[C@@H](O)[C@H](O)[C@H]2O)cc1` were, in that order, 64% and 28%.
As to `CC(C)C[C@](CC(=O)OCc1ccc(O[C@@H]2O[C@H](CO)[C@@H](O)[C@H](O)[C@H]2O)cc1)(O[C@@H]1O[C@H](CO)[C@@H](O)[C@H](O)[C@H]1OC(=O)/C=C\c1ccc(O)cc1)C(=O)OCc1ccc(O[C@@H]2O[C@H](CO)[C@@H](O)[C@H](O)[C@H]2O)cc1`, the results for the Activity in assay [2] and in assay [1] were 39% and 21%, respectively.
With `CC(C)C[C@](CC(=O)OCc1ccc(O[C@@H]2O[C@H](CO)[C@@H](O)[C@H](O)[C@H]2O)cc1)(O[C@@H]1O[C@H](CO)[C@@H](O)[C@H](O)[C@H]1O)C(=O)OCc1ccc(O[C@@H]2O[C@H](CO)[C@@H](O)[C@H](O)[C@H]2O)cc1`, the Activity in assay [1] is on record as 35%.
For `CC(C)C[C@](CC(=O)OCc1ccc(O[C@@H]2O[C@H](CO)[C@@H](O)[C@H](O)[C@H]2O)cc1)(O[C@@H]1O[C@H](CO)[C@@H](O)[C@H](O)[C@H]1OC(=O)/C=C/c1ccc(O)cc1)C(=O)OCc1ccc(O[C@@H]2O[C@H](CO)[C@@H](O)[C@H](O)[C@H]2O)cc1`, the Activity is recorded as 52% in assay [2] and 23% in assay [1].
The like results for `CC(C)C[C@@](O)(CC(=O)OCc1ccc(O[C@@H]2O[C@H](COCc3ccc(O)cc3)[C@@H](O)[C@H](O)[C@H]2O)cc1)C(=O)OCc1ccc(O[C@@H]2O[C@H](CO)[C@@H](O)[C@H](O)[C@H]2O)cc1` were, in that order, 60% and 27%.
With `CC(C)C[C@@](O)(CC(=O)OCc1ccc(O[C@@H]2O[C@H](CO)[C@@H](O)[C@H](O)[C@H]2O)cc1)C(=O)OCc1ccc(O[C@@H]2O[C@H](COCc3ccc(O)cc3)[C@@H](O)[C@H](O)[C@H]2O)cc1`, the Activity in assay [2] was found to be 55%; in assay [1], 28%.
In the case of `CC(C)C[C@](CC(=O)O)(O[C@@H]1O[C@H](CO)[C@@H](O)[C@H](O)[C@H]1O)C(=O)OCc1ccc(O[C@@H]2O[C@H](CO)[C@@H](O)[C@H](O)[C@H]2O)cc1`, the Activity in assay [1] is listed as 27%.
Turning to `CC(C)C[C@@](O)(CC(=O)O)C(=O)OCc1ccc(O[C@@H]2O[C@H](CO)[C@@H](O)[C@H](O)[C@H]2O)cc1`, the Activity in assay [1] is 28%.
Same read-out and setting: the same measure for `CC(C)C[C@](O)(C(=O)OCc1ccc(O[C@@H]2O[C@H](CO)[C@@H](O)[C@H](O)[C@H]2O)cc1)[C@H](O)C(=O)OCc1ccc(O[C@@H]2O[C@H](CO)[C@@H](O)[C@H](O)[C@H]2O)cc1`: 23%.
`CC(C)C[C@@](O)(CC(=O)OCc1ccc(O[C@@H]2O[C@H](CO[C@@H]3O[C@H](CO)[C@@H](O)[C@H](O)[C@H]3O)[C@@H](O)[C@H](O)[C@H]2O)cc1)C(=O)OCc1ccc(O[C@@H]2O[C@H](CO)[C@@H](O)[C@H](O)[C@H]2O)cc1`: the Activity in assay [2] was found to be 38%; in assay [1], 28%.
The corresponding values for `CC(C)C[C@](CC(=O)OCc1ccc(O[C@@H]2O[C@H](CO)[C@@H](O)[C@H](O)[C@H]2O)cc1)(O[C@@H]1O[C@H](CO)[C@@H](O)[C@H](O)[C@H]1OC(=O)/C=C\c1ccc(O[C@@H]2O[C@H](CO)[C@@H](O)[C@H](O)[C@H]2O)cc1)C(=O)OCc1ccc(O[C@@H]2O[C@H](CO)[C@@H](O)[C@H](O)[C@H]2O)cc1` are 38% and 17%.
The like results for `CC(C)C[C@@](O)(CC(=O)OCc1ccc(O[C@@H]2O[C@H](CO)[C@@H](O)[C@H](O)[C@H]2O)cc1)C(=O)OCc1ccc(O[C@@H]2O[C@H](CO[C@@H]3O[C@H](CO)[C@@H](O)[C@H](O)[C@H]3O)[C@@H](O)[C@H](O)[C@H]2O)cc1` were, in that order, 36% and 39%.
The corresponding values for `COC(=O)c1cc(OC)c2c(c1-c1c(CO)cc(OC)c3c1OCO3)OCO2` [BICYCLOL] are 47% and 32%.
